The target in test [1] is T1, Mu-type opioid receptor (Homo sapiens, UniProt P35372). Briefly: Displacement of [3H]DAMGO from human recombinant mu opioid receptor expressed in CHO cells. Format: cell-based. Summed up:
(§1)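 Radioligand displacement was run on human recombinant receptors expressed in CHO cells. The labels were [3H]DAMGO for MOR and [3H]U69593 for KOR. Values are the mean of two experiments, each in triplicate.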
For orientation: Loss of bound radioactivity is the signal in a displacement assay; it reports binding, not function.

The target of test [2] is T2, Kappa-type opioid receptor (Homo sapiens, UniProt P41145). Briefly: Displacement of [3H]U-69593 from human recombinant kappa opioid receptor expressed in CHO cells. In kind it is cell-based. Summed up:
as §1

Test [3] addresses T1, Mu-type opioid receptor. Briefly: Activity at human recombinant mu opioid receptor expressed in CHO cells by [35S]GTP-gamma-S binding assay. Format: functional, cell-based. Summed up: (§2)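 Human recombinant opioid receptors expressed in CHO cells. Agonist-stimulated [35S]GTPγS binding was measured and efficacy was referenced to DAMGO (MOR) or U69593 (KOR). Values are means of five or six experiments.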

Test [4] concerns the target T2, Kappa-type opioid receptor. Briefly: Activity at human recombinant kappa opioid receptor expressed in CHO cells by [35S]GTPgammaS binding assay. Format: functional, cell-based. The procedure, abridged: as §2
On the technique in general: GTPγS resists hydrolysis and so accumulates on activated G proteins.

Test [5] has as its target T2, Kappa-type opioid receptor. Briefly: Activity at human recombinant kappa opioid receptor expressed in CHO cells by [35S]GTP-gamma-S binding assay relative to U69593. Format: functional, cell-based. Summed up:
as §2

Test [6] relates to Mus musculus. Briefly: Antagonism of 1'-benzyl-6,7-didehydro-3,14-dihydroxy-4,5alpha-epoxy-17-methyl-4',5',6',7'-tetrahydroindolo[2',3':6,7]morphinan-induced antinociceptive activity in mouse at 30 mg/kg, sc. In kind it is functional. Further details: scale not given: the % may be the effect or the level left. The following applies: route subcutaneous.
Test [7] deals with T1, Mu-type opioid receptor. Briefly: Activity at human recombinant mu opioid receptor expressed in CHO cells by [35S]GTPgammaS binding assay relative to DAMGO. Format: functional, cell-based. The procedure, abridged: as §2
For test [8], the target named is T3, Delta-type opioid receptor (Homo sapiens, UniProt P41143). Briefly: Displacement of [3H]Cl-DPDPE from human recombinant delta opioid receptor expressed in CHO cells. In kind it is cell-based.
In test [9] the target is T3, Delta-type opioid receptor. The following applies: CHO.
In test [10] the test system is Mus musculus. Briefly: Antagonism of SNC80-induced antinociceptive effect in mouse assessed by phenylquinone-induced abdominal stretch assay at 1 mg/kg, sc. Further details: scale not given: the % may be the effect or the level left. The following applies: route subcutaneous. Format: functional, Abdomen. Summed up: (§3)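 Mouse phenylquinone (PPQ) abdominal stretch assay. The test compound was given sc, and its antagonism of SNC80-induced antinociception was scored as percent antagonism of the agonist effect.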

Test [11] concerns Rattus norvegicus. Briefly: Prevention of SNC80-induced convulsions in Sprague-Dawley rat at 10 mg/kg, sc administered 20 mins before SNC80. In kind it is functional, organism-based. Further details: dose 10 mg/kg. The procedure, abridged: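 The test compound was given at 10 mg/kg sc 20 min before SNC80 (32 mg/kg), and prevention of SNC80-mediated convulsions was scored.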

Test [12] concerns Mus musculus. Briefly: Antagonism of SNC80-induced antinociceptive effect in mouse assessed by phenylquinone-induced abdominal stretch assay at 3 mg/kg, sc. Format: functional, Abdomen. Further details: scale not given: the % may be the effect or the level left. Conditions: route subcutaneous. Summed up: as §3
Test [13] has as its system Mus musculus. Briefly: Antagonism of SNC80-induced antinociceptive effect in mouse assessed by phenylquinone-induced abdominal stretch assay at 10 mg/kg, sc. In kind it is functional, Abdomen. The arrangement: scale not given: the % may be the effect or the level left. Conditions: route subcutaneous. The procedure, abridged:
as §3

For test [14], the system named is Mus musculus. Briefly: Antinociceptive activity in sc dosed mouse. Format: functional. The procedure, abridged: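 Antinociception was measured in the mouse PPQ-induced abdominal stretch assay after sc dosing.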
Test [15] relates to Mus musculus. Briefly: Antagonism of SNC80-induced antinociceptive effect in sc dosed mouse assessed by phenylquinone-induced abdominal stretch assay. In kind it is functional, organism-based. The following applies: Abdomen. Summed up:
as §3

Test [16] deals with Mus musculus. Briefly: Reversal of SNC80-induced antinociceptive effect in mouse assessed by phenylquinone-induced abdominal stretch assay at […], icv administered 24 hrs before SNC80. Format: functional, Abdomen.
Test [17] is filed under the species Mus musculus. Briefly: Reversal of 1'-benzyl-6,7-didehydro-3,14-dihydroxy-4,5alpha-epoxy-17-methyl-4',5',6',7'-tetrahydroindolo[2',3':6,7]morphinan-induced antinociceptive activity in mouse. Format: functional.

16 compounds from ChEMBL document CHEMBL1149288, “Effects of substitution on the pyrrole N atom in derivatives of tetrahydronaltrindole, tetrahydrooxymorphindole, and a related 4,5-epoxyphenylpyrrolomorphinan” (J Med Chem, 2004) can be followed below.

The term Ki denotes the equilibrium dissociation constant of an inhibitor or competing ligand from its target. By EC50 is commonly meant the midpoint of the concentration-response curve. The ED50 is the midpoint of the dose-response relation.

Active and inactive are the calls of the source. The rule behind the calls is not given here.

T1 sequence (P35372 whole entry): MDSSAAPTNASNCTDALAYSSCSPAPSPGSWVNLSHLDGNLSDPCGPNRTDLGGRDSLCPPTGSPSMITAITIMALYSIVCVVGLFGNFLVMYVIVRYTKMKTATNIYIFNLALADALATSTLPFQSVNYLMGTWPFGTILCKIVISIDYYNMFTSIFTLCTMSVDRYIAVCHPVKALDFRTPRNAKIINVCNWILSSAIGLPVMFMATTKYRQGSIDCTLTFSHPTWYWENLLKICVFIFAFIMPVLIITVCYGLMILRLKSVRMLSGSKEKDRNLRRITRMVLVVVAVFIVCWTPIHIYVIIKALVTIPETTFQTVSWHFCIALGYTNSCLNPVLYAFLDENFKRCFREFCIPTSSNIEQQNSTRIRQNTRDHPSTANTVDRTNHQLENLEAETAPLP
T2 sequence (P41145 whole entry): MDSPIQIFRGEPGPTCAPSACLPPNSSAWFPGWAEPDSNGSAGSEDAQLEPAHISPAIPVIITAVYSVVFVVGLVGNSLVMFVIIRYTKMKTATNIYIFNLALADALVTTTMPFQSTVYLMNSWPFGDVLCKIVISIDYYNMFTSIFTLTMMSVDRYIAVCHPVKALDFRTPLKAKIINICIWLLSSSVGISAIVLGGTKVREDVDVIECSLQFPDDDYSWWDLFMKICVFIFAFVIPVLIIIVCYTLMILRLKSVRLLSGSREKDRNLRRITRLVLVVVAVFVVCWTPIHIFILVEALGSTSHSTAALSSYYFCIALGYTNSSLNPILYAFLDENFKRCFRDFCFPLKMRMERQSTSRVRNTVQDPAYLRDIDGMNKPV
T3 sequence (P41143 whole entry): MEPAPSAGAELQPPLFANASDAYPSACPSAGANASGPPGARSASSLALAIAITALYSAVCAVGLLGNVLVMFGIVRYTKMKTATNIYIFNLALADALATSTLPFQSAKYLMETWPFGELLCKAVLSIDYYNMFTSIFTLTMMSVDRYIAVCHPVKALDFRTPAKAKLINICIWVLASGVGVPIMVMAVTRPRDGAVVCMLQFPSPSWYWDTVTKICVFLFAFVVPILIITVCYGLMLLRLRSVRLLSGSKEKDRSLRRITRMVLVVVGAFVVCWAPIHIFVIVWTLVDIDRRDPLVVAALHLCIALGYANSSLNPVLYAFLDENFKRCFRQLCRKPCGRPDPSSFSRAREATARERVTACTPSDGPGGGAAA

On to `Oc1ccc2c3c1O[C@H]1c4c(c5c(n4CC4CCCCC4)CCCC5)C[C@@]4(O)C(C2)N(CC2CC2)CC[C@]314`, for which the Ki in [1] came to 18.5 nM; in test [2], 24.9 nM. In addition, the Ke in test [3] was 11.6 nM. The EC50 in test [4] was found to be 54.3 nM. Further, in test [5], the Activity worked out at 84%.

Take `Oc1ccc2c3c1O[C@H]1c4[nH]c5ccccc5c4C[C@@]4(O)[C@@H](C2)N(CC2CC2)CC[C@]314` [NALTRINDOLE]: the Activity in test [6] is reported as 40%.

On to `CN1CC[C@]23c4c5ccc(O)c4O[C@H]2c2c(c4c(n2CCc2ccccc2)CCCC4)C[C@@]3(O)C1C5`, for which the figures for the Ki in [1] and in test [2] were 15.4 nM and 163 nM, respectively. Besides, the EC50 in test [3] is 175 nM; in [4] it was 131 nM. In addition, the Activity was 71% in test [7] and 76% in test [5].

Regarding `CCn1c2c(c3c1[C@@H]1Oc4c(O)ccc5c4[C@@]14CCN(CC1CC1)C(C5)[C@]4(O)C3)CCCC2`, the Ki in [1] amounted to 5.06 nM; in [2], 7.38 nM. Moreover, the Ke in [3] is 5.32 nM. Also, the EC50 in [4] was found to be 14.3 nM. For the same compound, the Activity in test [5] was 63%.

As for `CCn1cc(-c2ccccc2)c2c1[C@@H]1Oc3c(O)ccc4c3[C@@]13CCN(CC1CC1)C(C4)[C@]3(O)C2`, the Ki in test [1] came out at 8.75 nM; in [2], 24.3 nM; in test [8], 2.95 nM. Besides, the Ke came out at 10.7 nM in test [3], 44 nM in test [4] and 0.72 nM in test [9].

Turning to `Oc1ccc2c3c1O[C@H]1c4c(c5ccccc5n4Cc4ccccc4)C[C@@]4(O)C(C2)N(CC2CC2)CC[C@]314`, in [10], the Activity was 57%.

For `CCn1c2c(c3c1[C@@H]1Oc4c(O)ccc5c4[C@@]14CCN(C)C(C5)[C@]4(O)C3)CCCC2`, the Ki came to 25.8 nM in test [1] and 168 nM in test [2]. Also, the results for the EC50 in test [3] and in test [4] were 175 nM and 98.2 nM, respectively. The figures for the Activity in [7] and in [5] were 41% and 66%, respectively.

As for `Cn1cc(-c2ccccc2)c2c1[C@@H]1Oc3c(O)ccc4c3[C@@]13CCN(CC1CC1)C(C4)[C@]3(O)C2`, the Ki amounted to 7.6 nM in test [1], 18.5 nM in [2] and 3.35 nM in [8]. The Ke stood at 4.04 nM in [3], 34.1 nM in [4] and 0.62 nM in [9].

In the case of `Oc1ccc2c3c1O[C@H]1c4c(c5c(n4CC4CC4)CCCC5)C[C@@]4(O)C(C2)N(CC2CC2)CC[C@]314`, the Ki in test [1] was determined as 2.52 nM; in test [2], 2.51 nM. Also, the Ke in [4] amounted to 11.8 nM.

Turning to `CN1CC[C@]23c4c5ccc(O)c4O[C@H]2c2c(c4c(n2C)CCCC4)C[C@@]3(O)C1C5`, the Ki in [2] was 89.1 nM. In addition, the EC50 in [3] was found to be 222 nM; in test [4] it was 97.2 nM. Also, the Activity in test [7] came out at 39%; in test [5] it was 69%.

On to `Cn1c2c(c3c1[C@@H]1Oc4c(O)ccc5c4[C@@]14CCN(CC1CC1)[C@H](C5)[C@]4(O)C3)CCCC2`, for which the Ki in test [1] is 5.76 nM; in [2], 4.11 nM. Moreover, the Ke in test [3] was determined as 4.3 nM; in test [4], 12.2 nM.

Regarding `Oc1ccc2c3c1O[C@H]1c4c(c5c(n4Cc4ccccc4)CCCC5)C[C@@]4(O)C(C2)N(CC2CC2)CC[C@]314`, the figures for the Ki in [1], in [2] and in test [8] were 5.39 nM, 6.29 nM and 2.94 nM, respectively. Moreover, the Ke was determined as 8.13 nM in test [3], 49.8 nM in test [4] and 2.23 nM in test [9]. Besides, in test [11], the result was Active. The Activity in test [12] and in test [13] was 54% each time.

For the compound `CN1CC[C@]23c4c5ccc(O)c4O[C@H]2c2c(c4c(n2Cc2ccccc2)CCCC4)C[C@@]3(O)C1C5`, the Ki in test [1] amounted to 88.9 nM; in test [2] it was 289 nM. The values for the EC50 in test [3] and in [4] were 732 nM and 1750 nM, respectively. For the same compound, the figures for the Activity in [7], in [5] and in [16] were 44%, 43% and greater than 50%, respectively. For the same compound, the 50% effect level in [14] (ED50) was put at a dose of 5.1 mg/kg. Further, in test [15], the result was inactive.

In the case of `CN1CC[C@]23c4c5ccc(O)c4O[C@H]2c2c(c4c(n2CC2CCCCC2)CCCC4)C[C@@]3(O)C1C5`, the Ki in [1] was found to be 17.9 nM; in [2], 262 nM. Also, the EC50 stood at 130 nM in test [3] and 153 nM in test [4]. The Activity in [7] was 57%; in [5], 85%.

Turning to `Oc1ccc2c3c1O[C@H]1c4c(c5c(n4CCc4ccccc4)CCCC5)C[C@@]4(O)C(C2)N(CC2CC2)CC[C@]314`, the Ki in [1] amounted to 7.46 nM. In test [3], the Ke was 5.66 nM. Also, in [4], the concentration for a half-maximal effect (EC50) is 13.8 nM. The Activity in test [5] came out at 76%.

Consider `O=C1CC[C@@]2(O)[C@H]3Cc4ccc(O)c5c4[C@@]2(CCN3CC2CC2)[C@H]1O5` [NALTREXONE], for which the AD50 in test [17] was 0.02 mg/kg.
